Source: ChEMBL document CHEMBL1155238, “Synthesis and antimycobacterial activity of N'-[(E)-(monosubstituted-benzylidene)]-2-pyrazinecarbohydrazide derivatives” (Eur J Med Chem, 2009)
Converted amounts (≈) assume the structure as drawn.

Columns and labels:
[1] = Cytotoxicity against mouse J774 cells assessed as cell viability at 50 ug/ml after 48 hrs by MTT assay; type: cell-based; conditions: read-out: Activity
[2] = Cytotoxicity against mouse J774 cells assessed as cell viability at 100 ug/ml after 48 hrs by MTT assay; type: cell-based; conditions: read-out: Activity
Method in brief: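 Uninfected J774 macrophages seeded at 2.5 × 10^6 cells/well for 24 h (5% CO2, 37 °C); non-adherent cells washed off with RPMI 1640, 10% FBS, gentamicin 25 µg/mL. Adherent cells given compound (1.0, 10.0, 100 µg/mL) in triplicate for 48 h. Medium was the live control, 3% tween 20 the dead control. MTT for 4 h, DMSO solubilization, absorbance at 540 nm, % viability.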

[3] = Cytotoxicity against mouse J774 cells assessed as cell viability at 150 ug/ml after 48 hrs by MTT assay; type: cell-based; conditions: read-out: Activity
[4] = Cytotoxicity against Mycobacterium bovis Bacillus Calmette-Guerin infected mouse J774 cells assessed as cell viability at 50 ug/ml after 48 hrs by MTT assay; type: cell-based; conditions: read-out: Activity
[5] = Cytotoxicity against Mycobacterium bovis Bacillus Calmette-Guerin infected mouse J774 cells assessed as cell viability at 100 ug/ml after 48 hrs by MTT assay; type: cell-based; conditions: read-out: Activity
Method in brief: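 J774 macrophages seeded at 2.5 × 10^6 cells/well for 24 h (5% CO2, 37 °C); non-adherent cells washed off with RPMI 1640, 10% FBS, gentamicin 25 µg/mL. Adherent cells infected with BCG (2.5 × 10^6 UFC/well), then given compound (1.0, 10.0, 100 µg/mL) in triplicate for 48 h. Medium was the live control, 3% tween 20 the dead control. MTT for 4 h, DMSO solubilization, A540, % viability.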

[6] = Cytotoxicity against Mycobacterium bovis Bacillus Calmette-Guerin infected mouse J774 cells assessed as cell viability at 150 ug/ml after 48 hrs by MTT assay; type: cell-based; conditions: read-out: Activity
[7] = system: Mycobacterium tuberculosis; assay: Antimycobacterial activity against Mycobacterium tuberculosis H37Rv ATCC 27294 after 5 days by microplate Alamar blue assay; type: functional; conditions: H37Rv ATCC 27294, 120 h
Method in brief: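 M. tuberculosis ATCC 27294 in Middlebrook 7H9 broth with compounds serially diluted on the plate (final 0.01–100 µg/mL). Incubated at 37 °C for five days, then a 1:1 Alamar Blue/10% tween 80 mix was added for 24 h. Blue read as no growth, pink as growth. MIC is the lowest concentration preventing the blue-to-pink change.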

Structure (SMILES) | viability at 48 h, 50 ug/ml [1] | viability at 48 h, 100 ug/ml [2] | viability at 48 h, 150 ug/ml [3] | viability at 48 h, 50 ug/ml [4] | viability at 48 h, 100 ug/ml [5] | viability at 48 h, 150 ug/ml [6] | MIC [7]
O=C(N/N=C/c1cccc([N+](=O)[O-])c1)c1cnccn1 | 100% | 85% | 76% | 92% | 92% | 72% | 100 µg/mL (≈ 369 µM)
O=C(N/N=C/c1ccccc1Br)c1cnccn1 | 98% | 100% | 91% | 73% | 64% | 52% | 
CCN(CC)c1ccc(/C=N/NC(=O)c2cnccn2)cc1 | 97% | 92% | 93% | 85% | 84% | 78% | 
O=C(N/N=C/c1ccc([N+](=O)[O-])cc1)c1cnccn1 | 50% | 44% | 44% |  |  |  | 
O=C(N/N=C/c1ccccc1O)c1cnccn1 | 1% | 0.3% | 0% |  |  |  | 
O=C(N/N=C/c1ccc(F)cc1)c1cnccn1 | 78% | 69% | 71% |  |  |  | 
CN(C)c1ccc(/C=N/NC(=O)c2cnccn2)cc1 | 93% | 87% | 89% | 80% | 73% | 71% | 
O=C(N/N=C/c1ccc(Cl)cc1)c1cnccn1 | 83% | 64% | 56% |  |  |  | 
COc1cccc(/C=N/NC(=O)c2cnccn2)c1 | 100% | 100% | 97% | 100% | 98% | 87% | > 100 µg/mL
COc1ccc(/C=N/NC(=O)c2cnccn2)cc1 | 74% | 55% | 55% |  |  |  | 
CCOc1cccc(/C=N/NC(=O)c2cnccn2)c1 | 74% | 71% | 69% |  |  |  | 
O=C(N/N=C/c1ccccc1Cl)c1cnccn1 | 70% | 66% | 69% |  |  |  | 
O=C(N/N=C/c1ccccc1F)c1cnccn1 | 100% | 100% | 81% | 100% | 80% | 88% | 100 µg/mL (≈ 409 µM)
O=C(N/N=C/c1cccc(F)c1)c1cnccn1 | 49% | 46% | 40% |  |  |  | 
O=C(N/N=C/c1ccc(O)cc1)c1cnccn1 | 100% | 81% | 80% | 100% | 72% | 91% | 
N#Cc1ccccc1/C=N/NC(=O)c1cnccn1 | 92% | 75% | 70% | 80% | 73% | 75% | 
CCOc1ccc(/C=N/NC(=O)c2cnccn2)cc1 | 100% | 98% | 100% | 90% | 85% | 88% | > 100 µg/mL
O=C(N/N=C/c1cccc(O)c1)c1cnccn1 | 100% | 100% | 88% | 73% | 64% | 57% | 
N#Cc1ccc(/C=N/NC(=O)c2cnccn2)cc1 | 100% | 100% | 100% | 100% | 98% | 100% | > 100 µg/mL
O=C(N/N=C/c1cccc(Cl)c1)c1cnccn1 | 100% | 100% | 100% | 100% | 96% | 94% | 50 µg/mL (≈ 192 µM)
N#Cc1cccc(/C=N/NC(=O)c2cnccn2)c1 | 100% | 100% | 100% | 100% | 98% | 89% | 50 µg/mL (≈ 199 µM)
O=C(N/N=C/c1cccc(Br)c1)c1cnccn1 | 100% | 100% | 93% | 87% | 96% | 56% | 
COc1ccccc1/C=N/NC(=O)c1cnccn1 | 97% | 100% | 97% | 87% | 54% | 56% | 
O=C(N/N=C/c1ccc(Br)cc1)c1cnccn1 | 100% | 100% | 94% | 52% | 56% | 54% | 
O=C(N/N=C/c1ccccc1)c1cnccn1 | 100% | 75% | 100% | 100% | 88% | 80% | > 100 µg/mL
O=C(N/N=C/c1ccccc1[N+](=O)[O-])c1cnccn1 | 90% | 59% | 46% | 100% | 94% | 88% | 50 µg/mL (≈ 184 µM)
NC(=O)c1cnccn1 [PYRAZINAMIDE] | 100% | 100% | 100% | 92% | 87% | 67% | > 100 µg/mL
